SR-BI DiI-HDL act: enhances SR-BI lipid uptake from DiI-HDL; actives 0.096% (n = 320,000); activation, % at 12.5 µM; AID 504775; CHO ldlA[mSR-BI] cells, DiI-HDL uptake fluorescence, 3 h; 100 = double the neutral-control signal;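 active = mean replicate activation of at least 60% and every replicate at or above 60%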;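 also: 0% = median plate neutral-control signal and 100% = twice that signal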
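System: LDL receptor-deficient CHO ldlA cells overexpressing murine SR-BI | Timing: 3 h uptake period with compound, 37 °C | Medium: HEPES-buffered (25 mM, pH 7.4) F12 plus 0.5% BSA | Dosing: Single-point compound dose | Signal: Bottom-read fluorescence, 550/595 nm | Read-out: Retained DiI signal reflecting DiI-HDL uptake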
UBC13 polyUb: blocks human UBC13 polyubiquitin chain formation; AID 485273; actives 0.47% (n = 330,000); inhibition, % at 20 µM; TR-FRET; P61088; in the data active = inhibition above about 45%, passing the limit was not always enough
SR-BI DiI inh: mouse SR-BI HDL lipid transfer inhibition; Q61009; AID 488896; inhibition, % at 12.5 µM; actives 0.96% (n = 320,000); ldlA[mSR-BI] CHO cells, DiI-HDL uptake fluorescence, 3 h;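 active = mean replicate inhibition of at least 70% and a set share of replicates each scoring 70 or more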;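 also: 0% = median of neutral control wells and 100% = median of positive control wells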
Target sequence (Q61009 whole entry, looked up): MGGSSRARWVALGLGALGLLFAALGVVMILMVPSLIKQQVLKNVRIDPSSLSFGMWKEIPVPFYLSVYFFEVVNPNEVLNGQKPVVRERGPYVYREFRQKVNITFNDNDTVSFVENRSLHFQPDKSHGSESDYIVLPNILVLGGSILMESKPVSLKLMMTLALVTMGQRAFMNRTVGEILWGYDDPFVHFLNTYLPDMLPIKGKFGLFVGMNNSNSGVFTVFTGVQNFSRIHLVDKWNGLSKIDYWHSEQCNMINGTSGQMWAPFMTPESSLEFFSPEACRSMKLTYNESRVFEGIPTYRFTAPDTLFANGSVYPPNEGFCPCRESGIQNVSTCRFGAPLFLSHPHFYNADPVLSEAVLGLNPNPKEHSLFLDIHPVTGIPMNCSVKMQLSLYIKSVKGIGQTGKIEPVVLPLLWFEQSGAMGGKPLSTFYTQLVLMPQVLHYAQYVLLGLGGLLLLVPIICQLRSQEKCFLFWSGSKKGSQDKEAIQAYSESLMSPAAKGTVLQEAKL
Neddylation inh: inhibitors of human cullin neddylation. inhibition, % at 25 µM. actives 0.58% (n = 360,000). AID 651699. TR-FRET cullin neddylation, biochemical. P61081+Q13564; in the data active = inhibition above about 36%
Neddyl inh conf: confirmation of human cullin neddylation inhibitors. shares compounds with Neddylation inh. TR-FRET cullin neddylation biochemical assay. calls only at 25 µM. actives 13% (n = 1,800); in the data active = inhibition above about 40%;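 also: neddylation substrate is the cullin 1 ring ligase complex with SKP2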
Numbers without * were called inactive; i = inactive; ? = inconclusive; · = no result shown; + = active, no number. Only some compounds are listed: those with a hit (about 1.9% of all), similar ones and a draw of the others.

SMILES	SR-BI DiI-HDL act	UBC13 polyUb	SR-BI DiI inh	Neddylation inh	Neddyl inh conf
O=C(C(=Cc1ccc(O)cc1)c1ccccc1)c1ccccc1	·	·	·	-5	·
Cc1ccnc(NC(=O)c2cccc(NC(=O)c3ccc(Cl)c(Cl)c3)c2)c1	-74	·	?	-81	·
CCCOc1ccc(C(=O)Nc2ccc3c(c2)OCO3)cc1	1	8	-1	15	·
CCOc1ccc2[nH]c(=O)c(CN(CCCN3CCOCC3)Cc3nnnn3Cc3ccc(OC)cc3)cc2c1	8	9	-8	39*	i
COc1ccc(C(=O)c2c3ccc(C(F)(F)F)cc3[n+]([O-])n2CCCC(N)=O)cc1	0	-15	0	-18	·
Cc1ccccc1NS(=O)(=O)c1ccc(C(=O)NCC(c2ccco2)N2CCCCC2)cc1 (stereo not given)	23	-7	-23	2	·
NC(=O)C1CCN(c2nc3ccccc3nc2NS(=O)(=O)c2ccc(Br)cc2)CC1	-5	-23	5	16	·
Cc1cccc(-n2ncc3c(NC(C)C)ncnc32)c1	0	-2	0	39*	i
CCOC(=O)Cn1nc(-c2ccccc2)c2cnc3ccc(C)cc3c21	-33	10	33	42*	i
CCCC(C(=O)NCCC(C)C)N(Cc1ccccc1)C(=O)c1snc(C(N)=O)c1N (stereo not given)	8	16	-8	40*	i
CCN(CCC#N)c1ccc(/C=N/Nc2nc(C)cc(=O)[nH]2)c(C)c1	-21	0	21	41*	i
COc1ccc(NC(=O)c2ccc(-c3ccc(C(C)=O)cc3)o2)cn1	-61	4	61	38*	i
Cc1cc(=O)oc2cc(OCC(=O)N3CCCC3)ccc12	-4	-7	4	48*	i
Cc1nc(N2CCC(C)CC2)c2c(C)c(C(=O)Nc3ccc(C)c(F)c3)sc2n1	-87	22	87*	-203	·
COc1ccc(C(=O)NCC(=O)N/N=C/C(C)=C/c2ccccc2)cc1OC	-41	1	41	-3	·
Oc1ccccc1/C=N/NC(=S)NCCc1ccccc1	-26	·	26	42*	i
COc1ccc(/C=N\NC(=O)c2cc3c(ccc4ccccc43)o2)cc1O	·	7	20	45*	i
CCCCCCCCOc1ccc(C2OC34CCCCC3C(C#N)(C#N)C2(C#N)C(=N)O4)cc1 (stereo not given)	17	1	-17	·	·
Cc1[nH]c2ccc(C(=O)OCC(=O)Nc3cccc(S(N)(=O)=O)c3)cc2c1C	-26	8	26	45*	i
O=C(N/N=C/c1cc(Br)c(O)c(Br)c1O)c1ccc2c(c1)OCCO2	-30	11	30	-3	·
CC(C)(C)c1ccc(CC(=O)N2CCC2(C)C(=O)NS(=O)(=O)c2ccc(Cl)cc2)cc1 (stereo not given)	·	·	·	-4	·
O=C1N/C(=C/c2cccn2-c2ccccc2)C(=O)N1Cc1ccccc1F	-13	-3	13	38*	i
COc1cc(NC(=O)COc2cccc3c2OC(C)(C)C3)cc(OC)c1OC	-88	-1	88*	-2	·
COc1cccc(-c2csc(N3CCN(C(=S)Nc4ccccc4)CC3)n2)c1	-68	2	68	-5	·
O=C(Cc1cccc(NC(=O)C2CCN(C(=O)C3CCCCC3)CC2)c1)Nc1cccc(C(=O)N2CCCCC2)c1	0	·	0	-4	·
SMILES	SR-BI DiI-HDL act	UBC13 polyUb	SR-BI DiI inh	Neddylation inh	Neddyl inh conf
Cc1ccc(C(=O)Nc2ccc(N3CCOCC3)cc2)cc1S(=O)(=O)N1CCCCC1	-22	6	22	7	·
Cc1cccc(S(=O)(=O)C(C#N)c2nc3ccccc3nc2N2CC(C)OC(C)C2)c1 (stereo not given)	-11	4	11	46*	i
CCCCCC(=O)Nc1nc(C)c(-c2csc(Nc3ccccc3OCC)n2)s1	-64	-25	64	-14	·
O=C1/C(=C/c2ccc(S(=O)(=O)O)cc2S(=O)(=O)O)CCc2ccccc21	·	·	·	-11	·
COc1ccc(/C=C/C(=O)NCc2ccc3c(c2)OCO3)cc1OC	-14	-4	14	42*	i
O=C(N/N=C1\CC2CC=CC12)c1ccc(COc2ccccc2)cc1 (stereo not given)	-18	-2	18	-2	·
COc1ccc(N2CCN(c3ccc(NC(=O)c4ccc5c(c4)OCO5)cc3C#N)CC2)cc1	7	-13	-7	-206	·
CCOC(=O)C1C(=O)CC(=O)C(C(=O)OCC)C1c1ccc(O)cc1 (stereo not given)	·	·	·	0	·
COc1ccccc1NC(=O)C1CCCN(c2cnccn2)C1 (stereo not given)	14	0	-14	11	·
COc1ccc(/C=C/C(=O)OCC(=O)c2ccc[nH]2)cc1	4	-3	-4	11	·
CCN(CC(=O)NCc1cccs1)C(=O)/C=C/c1cc(OC)c(OC)c(OC)c1	-17	0	17	39*	+
Cc1cc(=O)oc2c(C)c(OCC(=O)N(C)C)ccc12	-12	3	12	41*	i
c1ccc(CN2CCN(c3nc(N4CCOCC4)c4ccccc4n3)CC2)cc1	-29	4	29	32	·
Cc1cc(C)c2c(N)c(C(=O)c3cccc(Cl)c3)sc2n1	22	11	-22	37*	i
O=C(Nc1cccc(-c2csc(Nc3ccccc3)n2)c1)c1ccccc1	-77	-1	77*	0	·
COc1ccc(C)c2sc(=NC(=O)c3ccc(C(C)=O)cc3)n(C)c12	·	?	·	-26	·
COc1ccccc1C1=NOC(C)(c2nnc(-c3cccc(Cl)c3)o2)C1 (stereo not given)	15	3	-15	3	·
Cc1nc([N+](=O)[O-])cn1CC(O)c1ccc(F)cc1 (stereo not given)	1	1	-1	-8	·
Cc1ccc(S(=O)(=O)c2cc3c(=O)n4ccccc4nc3n(C)c2=N)cc1	8	-9	-8	58*	i
O=C(COc1ccc(/C=N/NS(=O)(=O)c2ccccc2)cc1)Nc1cccc(Cl)c1	-75	-16	75*	-13	·
Cc1[nH]c2ccccc2c1/C=N/NC(=S)NCc1ccccc1	-23	-10	23	0	·
O=C(N/N=C/c1c(O)ccc2ccccc12)c1cccc(C(F)(F)F)c1	-137	-34	137*	25	·
CC1(C)C(=O)Nc2ccccc2N1C(=O)COC(=O)c1cccnc1	21	-10	-21	-19	·
COc1ccc(-n2cc(CNCc3cnc4ccccn34)c(-c3cccc(F)c3)n2)cc1	-25	18	25	42*	·
CCCCN(C)C(=O)c1cc2cc3ccc(OC)cc3nc2o1	-20	4	20	58*	+
SMILES	SR-BI DiI-HDL act	UBC13 polyUb	SR-BI DiI inh	Neddylation inh	Neddyl inh conf
COc1ccc(C(=O)N/N=C/c2sc(N3CCOCC3)nc2-c2ccccc2)cc1OC	-57	11	57	45*	i
Cc1cc(=O)oc2c(C)c(OCC(=O)N3CC[C@@]4(O)CCCC[C@H]4C3)ccc12	-13	9	13	44*	i
COc1cccc(/C=N/Nc2nc(Nc3ccc([N+](=O)[O-])cc3)nc(N3CCCC3)n2)c1O	-87	-18	87*	-7	·
CSc1cnc2c(=O)n(C)c(=O)[nH]c2n1	16	28	-16	48*	·
O=C(Cn1c(=O)oc2cccnc21)Nc1ccc(C(F)(F)F)cc1	·	6	·	40*	i
COc1cccc(/C=N/NC(=O)N/N=C/c2cccc(OC)c2O)c1O	-83	-10	83*	-10	·
